Source: ChEMBL document CHEMBL1123812, “Pyrroloisoquinoline antidepressants. 2. In-depth exploration of structure-activity relationships” (J Med Chem, 1987)
pKi: −log10 of the molar value.

Experiments:
[1] = target: Sodium-dependent dopamine transporter (Rattus norvegicus, UniProt P23977); assay: Inhibition of the uptake of tritiated dopamine (DA) in rat synaptosomes; assay type: subcellular, Brain
[2] = target: Norepinephrine transporter (Rattus norvegicus, UniProt Q9WTR4); assay: Inhibition of uptake of tritiated norepinephrine (NE) in rat synaptosomes; assay type: subcellular, Brain
Mus musculus [3] = organism: Mus musculus; assay: Antagonism of tetrabenazine (TBZ)-induced depression in mice measured for ptosis; assay type: functional; conditions: Mus musculus; read-out: ED50
Outline: (§1)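 Nonfasted male Swiss Webster mice, 18–24 g, ten per dose level and in saline controls. Test compound given ip 30 min before tetrabenazine 32 mg/kg ip; dose expressed as free base. Motor activity and ptosis scored. Control response ≤90% corrected by Abbott's formula.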

Mus musculus [4] = organism: Mus musculus; assay: Gross behavioral effects ascertained in mice; W indicates weak stimulant or depressant activity of little significance.; assay type: functional, organism-based
Outline: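 Male Swiss Webster mice, 18–24 g, three per dose, given ip doses of 1, 3, 10, 30, 100 and 300 mg/kg. Observed for gross behavior and held for 4 days. Scored as weak (W), stimulant (S), depressant (D) or convulsant (C).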

Mus musculus [5] = organism: Mus musculus; assay: Antagonism of tetrabenazine (TBZ)-induced depression measured in mice by motor activity; assay type: functional; conditions: Mus musculus; read-out: ED50; outline: as §1

Sequence of Sodium-dependent dopamine transporter (P23977 whole entry): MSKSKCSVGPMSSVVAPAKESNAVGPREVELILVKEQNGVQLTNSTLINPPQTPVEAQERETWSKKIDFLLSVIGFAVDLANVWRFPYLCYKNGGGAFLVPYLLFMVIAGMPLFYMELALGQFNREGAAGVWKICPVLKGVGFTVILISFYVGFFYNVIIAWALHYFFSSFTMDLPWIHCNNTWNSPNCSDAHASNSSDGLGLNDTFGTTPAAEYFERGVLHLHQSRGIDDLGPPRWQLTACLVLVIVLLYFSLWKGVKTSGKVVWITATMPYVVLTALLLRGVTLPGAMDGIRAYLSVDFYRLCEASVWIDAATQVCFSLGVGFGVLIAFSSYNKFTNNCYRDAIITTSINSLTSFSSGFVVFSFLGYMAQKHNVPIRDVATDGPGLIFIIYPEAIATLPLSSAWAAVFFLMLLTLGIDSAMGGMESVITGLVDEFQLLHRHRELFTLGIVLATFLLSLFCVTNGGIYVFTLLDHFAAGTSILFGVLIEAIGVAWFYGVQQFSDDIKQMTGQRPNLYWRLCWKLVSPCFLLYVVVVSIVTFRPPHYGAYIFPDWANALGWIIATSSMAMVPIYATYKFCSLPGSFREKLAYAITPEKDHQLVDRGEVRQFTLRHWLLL
Sequence of Norepinephrine transporter (Q9WTR4 whole entry): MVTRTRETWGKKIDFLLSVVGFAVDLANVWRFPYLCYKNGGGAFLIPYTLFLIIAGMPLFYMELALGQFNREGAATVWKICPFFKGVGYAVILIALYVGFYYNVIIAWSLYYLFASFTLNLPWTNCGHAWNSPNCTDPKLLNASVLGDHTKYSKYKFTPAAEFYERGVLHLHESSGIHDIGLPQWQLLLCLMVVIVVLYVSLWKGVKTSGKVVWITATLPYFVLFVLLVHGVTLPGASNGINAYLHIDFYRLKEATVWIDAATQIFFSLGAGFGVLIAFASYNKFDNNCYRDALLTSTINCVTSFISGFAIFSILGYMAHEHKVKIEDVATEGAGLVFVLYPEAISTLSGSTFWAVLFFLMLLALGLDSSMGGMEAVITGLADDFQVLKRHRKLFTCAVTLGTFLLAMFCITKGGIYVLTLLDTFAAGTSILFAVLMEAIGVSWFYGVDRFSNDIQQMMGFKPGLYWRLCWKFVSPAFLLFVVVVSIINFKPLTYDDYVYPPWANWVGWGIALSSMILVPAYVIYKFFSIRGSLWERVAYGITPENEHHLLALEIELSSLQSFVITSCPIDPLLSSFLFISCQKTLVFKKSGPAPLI

| Structure (SMILES) | pKi [1] | pKi [2] | ED50 (Mus musculus [3]) [mg/kg] | behavior (Mus musculus [4]) | ED50 (Mus musculus [5]) [mg/kg] |
| --- | --- | --- | --- | --- | --- |
| FC(F)(F)c1cccc([C@@H]2CN3CCCC3c3cc(Cl)ccc32)c1 (some centres not stated) | 6.77 | 7.49 |  |  |  |
| c1ccc([C@H]2CN3CCCC[C@H]3c3ccccc32)cc1 | < 6.00 | 7.86 | > 30 | Weak | > 30 |
| c1ccc([C@H]2CN3CC[C@H]3c3ccccc32)cc1 | 7.09 | 8.20 | 1.25 |  | ~2 |
| NC(=O)c1ccc([C@@H]2CN3CCC[C@@H]3c3ccccc32)cc1 | 7.07 | 7.04 |  |  |  |
| Br.c1ccc2c(c1)[C@@H](C1CCCCC1)CN1CCC[C@@H]21 | 6.22 | 7.09 | 1.9 | Weak | 6.4 |
| Fc1cccc(Cl)c1[C@@H]1CN2CCC[C@@H]2c2ccccc21 | 6.55 | 7.94 | > 3 |  | > 3 |
| Br.c1csc([C@H]2CN3CCC[C@H]3c3ccsc32)c1 | 7.40 | 7.84 | ~30 | Weak | ~24 |
| CCN1Cc2ccccc2C(c2ccccc2)C1 (configuration not stated) | 7.44 | 8.25 | ~10 | Weak | ~10 |
| O[C@]1(c2ccccc2)CN2CCC[C@H]2c2ccccc21 | 7.55 | 8.09 | 1.6 | Weak | 8.4 |
| FC(F)(F)c1ccc2c(c1)[C@H]1CCCN1C[C@H]2c1ccccc1 | 7.95 | 8.51 |  |  |  |
| Br.CS(=O)(=O)c1ccc([C@@H]2CN3CCC[C@H]3c3ccccc32)cc1 |  |  | 17.7 | Weak | > 30 |
| FC(F)(F)c1ccc([C@@H]2CN3CCC[C@@H]3c3ccccc32)cc1 | 6.89 | 7.97 | ~2 |  | > 3 |
| Cc1ccccc1[C@@H]1CN2CCC[C@@H]2c2ccccc21 | 6.93 | 8.25 | ~1 |  | ~1 |
| Br.Brc1ccccc1[C@@H]1CN2CCC[C@@H]2c2ccccc21 | 7.58 | 8.82 | ~1 |  | ~0.6 |
| Clc1ccc([C@@H]2CN3CCC[C@H]3c3ccccc32)cc1 |  |  | 5.4 | Weak | 8.1 |
| Br.Clc1ccc2c(c1)[C@H]1CCCN1C[C@H]2c1ccccc1 | 8.60 | 9.21 | ~0.5 |  | ~0.3 |
| Clc1ccc([C@@H]2CN3CCC[C@@H]3c3ccccc32)c(Cl)c1 |  |  | ~1 |  | ~2 |
| N#Cc1ccc([C@@H]2CN3CCC[C@@H]3c3ccccc32)cc1 |  |  | ~2 |  | ~2 |
| FC(F)(F)c1cccc([C@@H]2CN3CCC[C@@H]3c3ccccc32)c1 (stereo in doubt; (+)-37b) | 7.59 | 8.82 |  |  |  |
| COc1ccc(NC(=O)Nc2ccc([C@@H]3CN4CCC[C@H]4c4ccccc43)cc2)cc1 | 8.06 | 7.82 |  |  |  |
| CCn1cc(C(=O)O)c(=O)c2ccc(Cc3ccccc3)nc21 [AMFONELIC ACID] | 8.14 | 7.39 |  |  |  |
| COc1ccc2c(c1)[C@H]1CCCN1C[C@H]2c1ccccc1 | 8.55 | 8.66 |  |  |  |
| CN1Cc2c(N)cccc2C(c2ccccc2)C1 (configuration not stated) [NOMIFENSINE] |  |  | 0.11 | Partial stimulant | 0.18 |
| CSc1ccccc1[C@@H]1CN2CCC[C@@H]2c2ccccc21 |  |  | ~0.6 |  | ~0.6 |
| O=C(Nc1ccccc1)Nc1ccc([C@@H]2CN3CCC[C@@H]3c3ccccc32)cc1 | 7.61 | 6.93 |  |  |  |
| Clc1cccc2c1[C@H](c1ccccc1)CN1CCC[C@H]21 | 7.60 | 7.94 |  |  |  |
